Screening data as filed in PubChem BioAssay.
A selection: hits, their analogues and other compounds. The true share with any hit is near 3.1%.
DENV2 CPE rescue: DENV2-induced cell death inhibition. 1.7% of 350,000 active. CPE inhibition, % at 9.99 µM. AID 651640. DENV2-infected cells, cytopathic effect rescue, plate reader; in the data active means CPE inhibition above about 20%, passing the limit was not always enough; inconclusive means no clear call, values can overlap the other calls; tested in BHK-21 cells;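 further: 0% = median of neutral control wells and 100% = median of positive control wells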
Ecoli rRNA inh: inhibits bacterial ribosomal RNA function over humanized ribosomes. AID 720706. GFP signal change (wild-type ribosome), % (concentration not given with the values). 1.6% of 350,000 active. E. coli WT GFP vs humanized-ribosome RFP mutants, fluorescence, 24 h; active compounds read low; DMSO median 0, no signal -100;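 active means significant combined selectivity score with lowered wild-type GFP, culture density cut under 30%, mutant RFP and density less affected; inactive means any of these conditions unmet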
Cneo AK release: causes C. neoformans cell lysis; adenylate kinase release luminescence, 4 h; normalised: neutral wells 0, clomiphene wells 100; lysis activity, % at 15 µM; 0.2% of 360,000 active; AID 651654;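 active means mean lysis activity across replicates of at least 80%, whatever share of replicates individually reach that level; inactive means mean lysis activity below 80%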
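Material: C. neoformans cells; Schedule: 4 h static compound exposure, 37 °C, read 1 h post-reagent; Measured by: adenylate kinase release luminescence; Read-out: signal increase indicating cell lysis; Controls: Clomiphene as positive lysis control.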
E-sel inducer: E-selectin induction on HUVECs; HUVEC E-selectin immunofluorescence imaging; normalized: neutral wells 0, TNF-alpha wells 100; 0.37% of 260,000 active; AID 686992; activation, % at 7.58 µM;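 active means mean E-selectin-positive cell signal at least 10% of the positive control, reached in at least 60% of replicates, without over 20% cell loss; inconclusive means no rule given, readout overlaps actives, possibly toxicity-flagged; inactive means the rest, including those meeting only one limit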
Target sequence (P16581 whole entry, looked up): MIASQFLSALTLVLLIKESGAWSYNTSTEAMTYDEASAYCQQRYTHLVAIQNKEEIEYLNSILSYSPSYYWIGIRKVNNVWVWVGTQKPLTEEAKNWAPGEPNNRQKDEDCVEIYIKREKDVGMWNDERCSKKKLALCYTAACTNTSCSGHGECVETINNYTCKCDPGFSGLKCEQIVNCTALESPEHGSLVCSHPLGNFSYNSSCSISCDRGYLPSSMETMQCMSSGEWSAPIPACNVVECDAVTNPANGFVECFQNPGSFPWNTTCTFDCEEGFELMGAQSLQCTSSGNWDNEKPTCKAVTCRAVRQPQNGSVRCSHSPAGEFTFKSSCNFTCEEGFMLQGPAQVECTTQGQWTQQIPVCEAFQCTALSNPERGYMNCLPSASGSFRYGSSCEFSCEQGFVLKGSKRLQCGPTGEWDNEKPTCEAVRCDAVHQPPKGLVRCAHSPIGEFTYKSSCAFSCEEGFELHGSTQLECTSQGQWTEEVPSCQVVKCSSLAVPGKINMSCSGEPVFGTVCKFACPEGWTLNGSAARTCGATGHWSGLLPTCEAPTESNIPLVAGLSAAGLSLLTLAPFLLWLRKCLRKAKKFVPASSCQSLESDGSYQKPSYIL
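Assay system: HUVEC, human umbilical vein endothelial cells / Amount: 3,000 HUVEC/well / Controls: TNF-alpha positive control, DMSO neutral control / Compound dosing: single concentration / Medium: EGM-2 over gelatin coat / Evaluation: percent E-selectin-positive cells / Signal: immunofluorescence imaging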
miR122 inh: blocks miR-122 activity in Huh7 sensor cells | Huh7 miR-122 Renilla luciferase sensor, 48 h; neutral wells = 0, positive control = 100 | 0.3% of 340,000 active | activation (reporter increase), % at 12.5 µM;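 active means mean replicate activation score at least 90 and every replicate individually at or above 90; inconclusive means only one of the two criteria met; inactive means neither criterion met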;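 further: higher luciferase means less miR-122 activity so hits act as miR-122 inhibitors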
Starred values were filed as active, the others as inactive; [ ] = remark or other dose.

`CN(C)CC(=O)N[C@@H]1CC[C@H](CC(=O)NCc2ccccc2F)O[C@H]1CO` gave DENV2 CPE rescue -4, Ecoli rRNA inh 0, Cneo AK release 1 and E-sel inducer 0.
Screening COc1ccc(NC(=O)N2CCC3(CC2)CN(CC2CC2)[C@H](CO)c2c3c3ccc(OC)cc3n2C)cc1 returned DENV2 CPE rescue -1, Ecoli rRNA inh -1 and E-sel inducer -1.
C[C@H]1CCCCO[C@@H](CN(C)Cc2ccccc2)[C@@H](C)CN([C@@H](C)CO)C(=O)c2cc(NC(=O)Nc3ccccc3)ccc2O1 was read as DENV2 CPE rescue -25, Ecoli rRNA inh -2, Cneo AK release 0 and miR122 inh 0[16.7 µM].
Screening Cc1ccc(NC(=O)c2cnn(-c3ccccc3)c2C)cc1C returned DENV2 CPE rescue -3, Ecoli rRNA inh 1 and Cneo AK release -8.
For COCC(=O)N(C)C[C@@H]1Oc2cc(C#CC3CCCC3)ccc2S(=O)(=O)N([C@H](C)CO)C[C@@H]1C the results were Ecoli rRNA inh -3, E-sel inducer 1 and miR122 inh 3[16.7 µM].
C[C@@H]1CN([C@H](C)CO)C(=O)Cc2cc(NC(=O)Nc3ccc(C(F)(F)F)cc3)ccc2O[C@H]1CN(C)Cc1ccc(C(=O)O)cc1 was read as DENV2 CPE rescue 24*, Ecoli rRNA inh 4, Cneo AK release 1 and miR122 inh -6[16.7 µM].
For Cc1c(NS(=O)(=O)c2ccc(Br)cc2)c(=O)n(-c2ccccc2)n1C the results were DENV2 CPE rescue inconclusive, Ecoli rRNA inh 0, Cneo AK release -1 and miR122 inh -6.
Screening O=C(Nc1ccccc1)N1CCCCN2[C@H](CO)[C@H](c3ccc(Br)cc3)[C@@H]2C1 returned DENV2 CPE rescue 28*, Ecoli rRNA inh -5, Cneo AK release 6, E-sel inducer -1 and miR122 inh 0[16.7 µM].
For CC1=C2[C@@H](c3ccccc3)OB(O)C[C@@H]2[C@@H]2C(=O)N(Cc3ccccc3)C(=O)[C@@H]2C1 the results were DENV2 CPE rescue -7 and Cneo AK release -3.
Screening O=C(Nc1cccc(C(=O)O)c1)/C(=C\c1ccco1)NC(=O)c1ccccc1 returned DENV2 CPE rescue 50*, Ecoli rRNA inh 13, Cneo AK release -4 and E-sel inducer 0.
For COCC(=O)NC[C@H]1N[C@H](CO)[C@@H]1c1ccc(C2=CCCC2)cc1 the results were DENV2 CPE rescue 5, Ecoli rRNA inh 3, Cneo AK release 108*, E-sel inducer 0 and miR122 inh 14[16.7 µM].
N#C/C(=N\Nc1ccc(Cl)cc1)C(N)=S was read as DENV2 CPE rescue -5, Ecoli rRNA inh -52, Cneo AK release -4, E-sel inducer 72* and miR122 inh -16.
COc1ccc(S(=O)(=O)N(C)C[C@H]2Oc3ccc(NC(=O)Nc4ccc(C(F)(F)F)cc4)cc3C(=O)N([C@H](C)CO)C[C@H]2C)cc1 was read as DENV2 CPE rescue 9, Ecoli rRNA inh -1, Cneo AK release 0, E-sel inducer 1 and miR122 inh 136*[16.7 µM].
For O=C(c1ccccc1)N1CC(=O)N2[C@H](CO)[C@@H](c3ccc(C#Cc4ccccc4)cc3)[C@@H]2C1 the results were DENV2 CPE rescue 21*, Ecoli rRNA inh -14 and E-sel inducer -1.
For C[C@@H]1CN([C@H](C)CO)S(=O)(=O)c2ccc(C#CC3CC3)cc2O[C@@H]1CN(C)C(=O)C1CC1 the results were DENV2 CPE rescue 1, Ecoli rRNA inh -2, Cneo AK release -3, E-sel inducer 0 and miR122 inh -29[16.7 µM].
`Cc1ccc(S(=O)(=O)Nc2cc(C)c(O)c(Sc3n[nH]c(C)n3)c2)cc1` gave DENV2 CPE rescue 1, Ecoli rRNA inh -43*, Cneo AK release 1 and miR122 inh 79.
Cc1cccc(N2CCCC2=Nc2ccc(Br)cc2C#N)c1 was read as Cneo AK release -1 and miR122 inh 2.
Screening C[C@@H]1CN([C@@H](C)CO)C(=O)Cc2cc(NC(=O)Cc3ccccc3)ccc2O[C@H]1CN(C)S(=O)(=O)c1ccccc1 returned DENV2 CPE rescue -7, Ecoli rRNA inh -6, Cneo AK release 0, E-sel inducer 0 and miR122 inh -2[16.7 µM].
For O=C(N[C@H]1CC[C@@H](CCNS(=O)(=O)c2ccc(Cl)cc2)O[C@@H]1CO)c1ccccn1 the results were DENV2 CPE rescue 53*, Ecoli rRNA inh -1, Cneo AK release 38, E-sel inducer 0 and miR122 inh 89[16.7 µM].
CCCCNC(=S)N/N=C/c1ccc(C#N)cc1 was read as Ecoli rRNA inh -40, Cneo AK release 86* and miR122 inh 6.
`CN1C(=O)c2cc(NC(=O)c3ccc(F)c(F)c3)ccc2OC[C@@H]2O[C@H](CC(=O)N3CCOCC3)CC[C@H]21` gave DENV2 CPE rescue 1, Cneo AK release 1, E-sel inducer 0 and miR122 inh -18[16.7 µM].
`CN1c2ccccc2-c2nc3ccccc3n2C1c1ccncc1` (stereo not drawn) gave Ecoli rRNA inh -23*, Cneo AK release 0 and miR122 inh 6.
`OC[C@@H]1[C@@H](c2ccccc2)C2(CN(Cc3nccs3)C2)N1CCC(F)(F)F` gave DENV2 CPE rescue 0, Ecoli rRNA inh 4 and E-sel inducer 0.
For COc1ccccc1-c1ccc([C@H]2[C@@H](CO)N[C@@H]2CNC(=O)C2CCC2)cc1 the results were Ecoli rRNA inh 0.
For c1ccc(-c2ccncc2)nc1 the results were DENV2 CPE rescue 79*, Ecoli rRNA inh 1, Cneo AK release 1, E-sel inducer 0 and miR122 inh 23.
COc1ccc2[nH]cc(C(=O)NCCc3ccccc3)c(=O)c2c1 was read as DENV2 CPE rescue -4, Ecoli rRNA inh -21*, Cneo AK release -1, E-sel inducer 0 and miR122 inh 12.
Screening C[C@@H]1CN([C@@H](C)CO)C(=O)c2cc(NC(=O)Nc3ccc4c(c3)OCO4)ccc2O[C@H]1CN(C)CC1CCCCC1 returned Ecoli rRNA inh -2 and E-sel inducer -11.
Screening CNC(=O)C1(C)C=CC2(CCCCC2)N1C(=O)OC (stereo not drawn) returned DENV2 CPE rescue 22*, Ecoli rRNA inh 4, Cneo AK release -2, E-sel inducer 0 and miR122 inh -3.
Screening CCC(=O)Nc1ccc2c(c1)OC[C@H](C)N(C(=O)c1cnccn1)C[C@@H](C)[C@H](OC)CN(C)C2=O returned DENV2 CPE rescue -6, Ecoli rRNA inh 4, Cneo AK release -60 and E-sel inducer 0.
